Rows were chosen to be rich in hits. Some 1.8% of all compounds tested hit in one or more screens of this group.
NPY Y1 blocker: blocks the human neuropeptide Y Y1 receptor; 200,000 tested, 1% active; P25929; inhibition, % at 3.6 µM; HEK293-CNG Y1 cells, membrane potential fluorescence; NPY at EC95, then isoproterenol;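 active means inhibition above the campaign mean inhibition of all tested compounds plus 3 SD, cut at about 20% in these data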;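 further: 0% = DMSO wells given NPY plus isoproterenol and 100% = isoproterenol alone without NPY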
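material = HEK293 cells with Y1 receptor plus CNG channel | also added = NPY 25 nM then isoproterenol 1 µM plus Ro 20-1724 25 µM | schedule = dye 3 h, compound 60 min room temperature, stimulation 45 min | measured by = membrane potential fluorescence | benchmarks = high control isoproterenol alone, low control NPY with isoproterenol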
NPY-Y2 PAM-ag: potentiators or agonists of human neuropeptide Y receptor Y2. cells expressing NPY-Y2, potentiator/agonist read-out. 220,000 tested, 0.45% active. P49146. activation, % at 3.6 µM; in the data active means activation above about 27%;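 further: cells stimulated with NPY near EC25 plus isoproterenol at EC100; 0% = vehicle plus submaximal agonist and 100% = vehicle plus saturating agonist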
Target sequence (P49146 whole entry, looked up): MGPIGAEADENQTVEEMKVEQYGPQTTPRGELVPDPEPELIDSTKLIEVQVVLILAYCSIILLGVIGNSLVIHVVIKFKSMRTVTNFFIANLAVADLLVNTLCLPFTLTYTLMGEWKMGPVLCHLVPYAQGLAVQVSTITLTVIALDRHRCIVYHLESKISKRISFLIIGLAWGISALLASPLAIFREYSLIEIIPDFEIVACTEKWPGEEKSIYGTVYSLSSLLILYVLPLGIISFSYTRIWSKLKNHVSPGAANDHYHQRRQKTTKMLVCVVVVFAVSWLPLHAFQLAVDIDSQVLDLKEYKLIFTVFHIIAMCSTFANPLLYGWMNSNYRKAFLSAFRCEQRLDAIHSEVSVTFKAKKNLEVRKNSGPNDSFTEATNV
NPY Y2 blocker: antagonists of human neuropeptide Y receptor Y2 | P49146 | NPY-Y2 expressing cells, antagonist mode | inhibition, % at 2.7 µM | 140,000 tested, 0.99% active | AID 793;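 further: 0% = vehicle with agonist challenge and 100% = reference antagonist with challenge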
NPY-Y1 PAM-ag: potentiators or agonists of human neuropeptide Y receptor Y1. P25929. NPY-Y1 expressing cells, potentiator/agonist activation. activation, % at 3.6 µM. 220,000 tested, 0.37% active; in the data active means activation above about 33%, passing the limit was not always enough;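 further: cells stimulated with NPY at EC10 then isoproterenol at EC100; 0% = low agonist plus stimulus and 100% = saturating agonist plus stimulus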
NPY1 antag conf: human NPY-Y1 antagonism, confirmation | shares compounds with NPY Y1 blocker | HEK293-CNG NPY-Y1, membrane potential fluorescence, cAMP; NPY challenge against isoproterenol-raised cAMP | inhibition, % at 3.6 µM | 1,200 tested, 21% active | AID 1254; in the data active means inhibition above about 20%;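 further: 0% = vehicle with agonist plus stimulus and 100% = stimulus alone without agonist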
NPY2 antag ctr: human NPY-Y2 antagonism in NPY-Y1 counter-screen. shares compounds with NPY Y1 blocker. HEK293 NPY-Y2 CNG membrane potential fluorescence; cells given NPY, then isoproterenol. inhibition, % at 3.6 µM. 1,200 tested, 28% active. AID 1255;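 further: 0% = DMSO with agonist challenge and 100% = reference antagonist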
An asterisk follows results filed as active; x = not tested or not shown. Unless noted, no stated cut-off is given here; in the data, active means inhibition above about 17%; inactive means the rest.

SMILES	NPY Y1 blocker	NPY-Y2 PAM-ag	NPY Y2 blocker	NPY-Y1 PAM-ag	NPY1 antag conf	NPY2 antag ctr
Cc1oc(-c2ccccc2Cl)nc1CN1CCCN(C(=O)c2ccco2)CC1	1.8	3.2	x	-18.6	x	x
CCn1c2ccccc2c2cc(NC(=O)c3cc(OC)c(OC)c(OC)c3)ccc21	34.6*	-18.7	0.7	-23.1	2.5	16.4
O=S(=O)(N/N=C/c1ccc(N2CCOCC2)cc1)c1ccc(Br)cc1	0.7	-16.2	x	-3.1	x	x
CC1(C)CC(=O)C2=C(C1)Nc1ncnn1C2c1cccs1 (stereo not given)	2.5	-17.4	x	2.1	x	x
Cc1cc2ncn(-c3ncnc4scc(-c5ccccc5)c34)c2cc1C	31.1*	-13.1	14.7	-24.7	18.2	12.8
CCOC(=O)c1sc(N(Cc2ccccc2)C(=O)COC(=O)c2ccccc2O)nc1C	20.2*	-3.6	12.5	-45.2	15.7	8.5
COCCNc1nc2nonc2nc1N(C)Cc1cccc2cnccc12	27.3*	-7.9	x	0.7	2.5	1.4
CCOC(=O)C1CCN(c2ncnc3c2cnn3-c2ccccc2)CC1	0.9	5.4	5.2	-25.1	x	x
Clc1ccc(OCCOCCN2CCc3ccccc3C2)c(Cl)c1	25.1*	-15.7	10.1	-28.1	8.1	7.8
CCCCC(=O)Nc1cc(C(=O)NCCc2ccccc2)ccc1Cl	-0.1	-3.6	1.0	5.8	x	x
C/C(=N\Nc1nc(C)c(C)s1)c1ccc([N+](=O)[O-])cc1	37.7*	20.3	x	25.8	41.9*	53.6*
Cc1cc(Cl)c(OCCOCCN2CCCC(C)C2)c(Br)c1 (stereo not given)	23.0*	-28.3	x	-22.6	5.3	11.0
CCCCNc1nc2ccccc2n1CC(=O)Nc1c(C)cccc1CC	31.4*	7.0	9.8	-34.8	19.5	14.2
COc1ccc(OCC(=O)O/N=C(\N)Cc2ccc(Cl)cc2)cc1	22.5*	-12.5	9.6	-47.0	6.7	6.7
O=C(Nc1ccc(S(=O)(=O)Nc2ccc(F)cc2)cc1)c1ccc(CN2CCOCC2)cc1	4.4	14.5	x	-6.4	x	x
COc1ccccc1OCCCn1c(=O)oc2ccc(C)cc21	9.2	-14.0	1.8	-19.5	x	x
CC(=O)NC1(c2ccccc2)CCN(CC(=O)N2CCC(C)CC2)CC1	15.0	-2.9	x	-11.8	x	x
c1ccc(-c2nc(Sc3ncnc4c3cnn4-c3ccccc3)n[nH]2)cc1	25.8*	-33.3	6.2	-51.2	7.4	8.8
CC(C)CN(C)C(=O)CC1C(=O)NCCN1C (stereo not given)	-2.8	3.5	x	10.9	x	x
CCC(=O)C1CCCN(C(=O)c2ccc(OC3CCN(C(=O)c4cccnc4)CC3)cc2)C1 (stereo not given)	-4.2	-7.7	x	5.8	x	x
Cc1ccc(S(=O)(=O)Cn2nnnc2C(C(C)C)N2CCSCC2)cc1 (stereo not given)	21.2*	3.1	-0.3	13.8	0.1	2.1
O=C(CCCN1C(=O)c2cccc3cccc(c23)C1=O)N1CCc2ccccc2C1	22.6*	-17.4	4.2	-17.7	8.4	10.9
COc1ccc(C(C(=O)NC2CCCCC2)N(C(=O)CCl)c2ccc(C)cc2)cc1 (stereo not given)	5.5	-8.9	2.3	7.9	x	x
CCOC(=O)CC1C(=O)NCCN1C(=O)c1cc2c(=O)n3ccccc3nc2s1 (stereo not given)	98.1*	-16.8	2.7	-9.8	1.5	2.8
CCCCOc1c(Cl)cc(CNC(C)(C)CO)cc1OCC	23.5*	-14.3	7.3	-34.8	7.0	6.4
SMILES	NPY Y1 blocker	NPY-Y2 PAM-ag	NPY Y2 blocker	NPY-Y1 PAM-ag	NPY1 antag conf	NPY2 antag ctr
O=C(c1ccc(Br)o1)N(Cc1ccccc1)Cc1ccccc1	20.1*	-15.9	14.4	-14.0	7.3	4.8
O=C(CSCc1ccccc1)NNC(=S)Nc1cccc(Cl)c1Cl	4.3	-22.6	7.0	-8.6	x	x
COCC(=O)Nc1ccccc1Br	-0.9	10.1	4.5	5.0	x	x
CCCCn1c(SCC(=O)Nc2nccs2)nc2ccccc2c1=O	1.0	7.5	1.1	11.4	x	x
COc1cc(CN(C(=S)NCC(=O)NC2CC2)C2CCCC2)cc(OC)c1OC	4.6	-8.8	1.7	-3.5	x	x
COc1cccc(NC(=O)c2ccccc2-c2nc(-c3ccccc3)no2)c1	26.1*	-44.7	14.7	-64.4	11.6	9.3
C[C@H]1CC[C@H]2C(=O)N3[C@H](c4ccccc4Br)[C@@H](C)CC[C@H]3C(=O)N2[C@@H]1c1ccccc1Br	27.7*	16.7	12.4	-3.8	19.6	9.0
COc1ccc2c(n1)Sc1nc3ccccc3nc1N2	x	11.3	x	18.7	x	x
COc1cc(/C=C/C(=O)NC(C)CCc2ccccc2)cc(OC)c1OC (stereo not given)	21.6*	-8.6	4.9	-18.1	6.4	9.9
COc1ccc(C2Nc3ccccc3C(=O)N2Cc2ccco2)cc1CN1C(=O)c2ccccc2C1=O (stereo not given)	-3.6	-9.0	0.8	30.0	x	x
COC(=O)c1cc([N+](=O)[O-])c(-n2cncn2)c([N+](=O)[O-])c1	28.2*	-7.8	x	1.2	-3.1	-3.7
COc1cccc(NC(=O)c2ccccc2-c2nc(-c3ccc(F)cc3)no2)c1	21.9*	-20.4	7.8	-57.1	13.7	12.4
CN(CCO)c1cc(N2CCN(C(=O)c3ccco3)CC2)c2nonc2c1[N+](=O)[O-]	5.8	-10.3	0.4	-13.9	x	x
COc1cccc2sc(Nc3nc(-c4cc5ccccc5oc4=O)cs3)nc12	2.2	-8.4	3.1	-13.9	x	x
O=c1[nH]nc(CNc2ccc(Cl)cc2Cl)c2ccccc12	24.5*	-13.2	x	-35.4	16.4	25.4*
CC1(C)C(CSc2nc3ccccc3[nH]2)C1(Cl)Cl (stereo not given)	91.8*	-82.0	x	-45.8	90.0*	110.4*
Cc1ccc(NC(=O)C(Nc2ccccc2)c2ccccc2)cc1 (stereo not given)	-1.7	8.5	3.5	-7.8	x	x
c1ccc(-c2ccccc2OCCOCCN2CCc3ccccc3C2)cc1	15.7	-11.3	x	-10.7	x	x
OC(COc1c(F)cc(Br)cc1F)CN1CCN(c2ccc(F)cc2)CC1 (stereo not given)	20.3*	1.9	7.5	-23.4	4.0	9.0
Cn1c(CSc2nc3ccccc3s2)n[nH]c1=S	12.5	-20.6	7.5	-31.1	x	x
O=C(/C=C/c1ccc([N+](=O)[O-])cc1)OCC(=O)N1c2ccccc2Sc2ccccc21	0.2	-1.1	0.9	-8.2	x	x
COC(=O)c1ccc(N2Cc3ccccc3/C2=N\C(=O)Nc2ccccc2)cc1	-0.8	6.8	16.5	-13.0	x	x
c1ccc(-c2nnsc2Sc2ccccn2)cc1	7.0	-13.6	x	-12.2	x	x
O=C(Nc1cccc(C(F)(F)F)c1)/C(=C/c1ccco1)NC(=O)c1cccs1	89.8*	-4.7	1.0	9.4	-1.3	-2.0
